Experimental data collected from several papers.
Compare with care: the assays were run in different laboratories.
CHEK1: Serine/threonine-protein kinase Chk1 (CHEK1, Homo sapiens, UniProt O14757)
TLR8: Toll-like receptor 8 (TLR8, Homo sapiens, UniProt Q9NR97)
GLP1R: Glucagon-like peptide 1 receptor (GLP1R, Homo sapiens, UniProt P43220)

| Compound | target | test | conditions | measurement | result |
| --- | --- | --- | --- | --- | --- |
| CCn1cncc1Cn1c(CN2CCC(c3cccc(OCc4ccc(F)cc4F)n3)CC2)nc2ccc(C(=O)O)cc21 | Glucagon-like peptide 1 receptor (GLP1R, Homo sapiens, UniProt P43220, L260F) | cAMP, agonist, TR-FRET |  | EC50 | 0.09 nM |
| CC(C)(Oc1ccc(CCNC(=O)c2ccc(Cl)cc2)cc1)C(=O)O | Peroxisome proliferator-activated receptor gamma (PPARG, Homo sapiens, UniProt P37231) | binding, ITC |  | Kd | 30300 nM |
| Cc1cnc(-c2ccc(-c3ccc(NC(=O)Nc4c(F)cc(F)cc4F)cc3F)c3c2C(=O)NC3)[nH]1 | Discoidin domain-containing receptor 2 (DDR2, Homo sapiens, UniProt Q16832) | binding, competition with immobilised ligand |  | Kd | 3 nM |
| CCOC(=O)CCCCCOc1ccc(Cl)cc1NC(=O)Nc1cnc(C#N)cn1 | CHEK1 | enzyme activity, inhibitor |  | IC50 | 380 nM |
| CCCCOc1nc(N)c2[nH]c(=O)n(CCN)c2n1 | TLR8 | reporter gene, agonist |  | EC50 | 209000 nM |
| c1ccc2c(Oc3nc(Nc4ccc(N5CCOCC5)cc4)c4ncn(C5CCCCC5)c4n3)cccc2c1 | Protein smoothened (SMO, Homo sapiens, UniProt Q99835) | GTPγS binding, agonist, radiometric | cell membranes | EC50 | 229 nM |
| CCCCCCCCCCCCCCCCC#CC(=O)O | DNA topoisomerase 1 (TOP1, Homo sapiens, UniProt P11387) | enzyme activity, inhibitor |  | EC50 | 20500 nM |
| CCCCCCCC/C=C\CCCCCCCC(=O)O[C@H](CC(=O)[O-])C[N+](C)(C)C | Pantothenate kinase 3 (PANK3, Homo sapiens, UniProt Q9H999) | enzyme activity, inhibitor, radiometric |  | EC50 | 600 nM |
| CSCC[C@H](NC(=O)[C@H](CCC(=O)O)NC(=O)[C@@H]1CCCN1C(=O)[C@@H](NC(=O)[C@@H]1CCCN1)[C@@H](C)O)C(=O)N[C@@H](CCCNC(=N)N)C(=O)N[C@@H](CCC(=O)O)C(=O)N[C@@H](CCCCN)C(=O)N[C@@H](CC(C)C)C(=O)N[C@H]1CSSC[C@@H]2NC(=O)[C@@H](NC(=O)[C@H](Cc3ccc(O)cc3)NC(=O)[C@H](CCCNC(=N)N)NC(=O)[C@H](C)NC(=O)[C@@H]3CCCN3C(=O)[C@H](CC(N)=O)NC(=O)[C@@H](NC(=O)[C@H](C)NC(=O)[C@H](C)NC(=O)[C@H](C)N)[C@@H](C)O)CSSC[C@H](NC(=O)CNC(=O)[C@H](CO)NC(=O)[C@H](CC(C)C)NC2=O)C(=O)N[C@@H]([C@@H](C)O)C(=O)N[C@@H](CCC(N)=O)C(=O)N[C@@H](CCC(N)=O)C(=O)N[C@@H](CC(=O)O)C(=O)N[C@@H](CC(C)C)C(=O)N[C@@H](CC(C)C)C(=O)N[C@@H]([C@@H](C)O)C(=O)N[C@@H](CC(C)C)C(=O)N[C@H](C(=O)N2CCC[C@H]2C(=O)N[C@@H](Cc2ccc(O)cc2)C(=O)O)CSSC[C@@H](C(=O)NCC(=O)NCC(=O)N2CCC[C@H]2C(=O)N[C@@H](CCCNC(=N)N)C(=O)N[C@@H](Cc2c[nH]c3ccccc23)C(=O)N[C@@H](CO)C(=O)N[C@H](C(=O)N[C@@H](CCC(=O)O)C(=O)N[C@@H](C)C(=O)O)[C@@H](C)O)NC(=O)[C@H](C(C)C)NC(=O)[C@H](CCCNC(=N)N)NC(=O)[C@H](C(C)C)NC(=O)[C@H](CC(C)C)NC(=O)[C@H](C)NC(=O)[C@H](CCCNC(=N)N)NC(=O)[C@H](C(C)C)NC(=O)[C@H](Cc2ccccc2)NC(=O)[C@H](Cc2c[nH]cn2)NC(=O)[C@H](Cc2c[nH]cn2)NC(=O)CNC1=O | Relaxin receptor 2 (RXFP2, Homo sapiens, UniProt Q8WXD0) | cAMP, agonist |  | EC50 | 0.0166 nM |
| CC[C@H](C)[C@H](NC(=O)[C@H](Cc1ccccc1)NC(=O)[C@H](CCC(=O)O)NC(=O)[C@H](CCCCN)NC(=O)[C@H](C)NC(=O)[C@H](C)NC(=O)[C@H](CCC(N)=O)NC(=O)CNC(=O)[C@H](CCC(=O)O)NC(=O)[C@H](CC(C)C)NC(=O)[C@H](Cc1ccc(O)cc1)NC(=O)[C@H](CO)NC(=O)[C@H](CO)NC(=O)[C@@H](NC(=O)[C@H](CC(=O)O)NC(=O)[C@H](CO)NC(=O)[C@@H](NC(=O)[C@H](Cc1ccccc1)NC(=O)[C@@H](NC(=O)CNC(=O)[C@H](CCC(=O)O)NC(=O)[C@H](C)NC(=O)[C@H](Cc1c[nH]cn1)NC[C@H](C)N)[C@@H](C)O)[C@@H](C)O)C(C)C)C(=O)N[C@@H](C)C(=O)N[C@@H](Cc1c[nH]c2ccccc12)C(=O)N[C@@H](CC(C)C)C(=O)N[C@H](C(=O)N[C@@H](CCCCN)C(=O)NCC(=O)N[C@@H](CCCNC(=N)N)C(N)=O)C(C)C | GLP1R | reporter gene, agonist, luciferase |  | EC50 | 0.00251 nM |
| COC(=O)Cc1ccc2c(c1)NC(=O)c1cc(C)c(-c3ccc([N+](=O)[O-])c(OC)c3)cc1N2 | CHEK1 | enzyme activity, inhibitor |  | IC50 | 49.4 nM |
| CCN(CC)Cc1ccc2cc(COC(=O)Nc3ccc(C(=O)NO)cc3)ccc2c1 | Histone deacetylase 5 (HDAC5, Homo sapiens, UniProt Q9UQL6) | cell-free assay |  | Kd | > 30200 nM |
| OCc1ccc2c(c1)-c1n[nH]c(-c3ccc(-c4ccc(O)cc4)cc3)c1C2 | CHEK1 | enzyme activity, inhibitor |  | IC50 | 4.4 nM |
| CC[C@H](C)[C@H](NC(=O)[C@H](CC(=O)O)NC(=O)[C@H](CO)NC(=O)[C@@H](NC(=O)[C@H](Cc1ccccc1)NC(=O)[C@@H](NC(=O)CNC(=O)[C@H](CC(=O)O)NC(=O)[C@H](C)NC(=O)[C@@H](N)Cc1c[nH]cn1)[C@@H](C)O)[C@@H](C)O)C(=O)N[C@@H](CC(N)=O)C(=O)N[C@@H](CCCCN)C(=O)N[C@H](C(=O)N[C@@H](CC(C)C)C(=O)N[C@@H](CC(=O)O)C(=O)N[C@@H](CC(=O)O)C(=O)N[C@@H](CCSC)C(=O)N[C@@H](C)C(=O)N[C@@H](C)C(=O)N[C@@H](CCCCN)C(=O)N[C@@H](CCC(=O)O)C(=O)N[C@@H](Cc1ccccc1)C(=O)N[C@@H](CC(C)C)C(=O)N[C@@H](CCCCN)C(=O)N[C@@H](Cc1c[nH]c2ccccc12)C(=O)N[C@@H](CC(C)C)C(=O)N[C@H](C(=O)N[C@@H](CC(N)=O)C(=O)N[C@H](C(=O)N[C@@H](CCCCN)C(=O)N[C@H](C(=O)N[C@H](C(=O)N[C@@H](CCC(N)=O)C(=O)O)[C@@H](C)O)C(C)C)[C@@H](C)O)[C@@H](C)CC)[C@@H](C)CC | GLP1R | reporter gene, agonist, luciferase |  | EC50 | 2.79 nM |
| Oc1ccc(-c2ccc(-c3[nH]nc4c3Cc3cc(O)ccc3-4)cc2)cc1 | CHEK1 | enzyme activity, inhibitor |  | IC50 | 5.9 nM |
| CCCCc1nc2c(o1)c(N)nc1ccccc12 | TLR8 | reporter gene, agonist |  | EC50 | 12500 nM |
